Active and inactive are the calls of the source. No cut-off for these calls is given here.
What was measured:
[1] = Cytotoxicity against human HuH7 cells after 72 hrs by SRB assay; assay type: functional, cell-based; settings: Huh-7, 72 h
Summary of the method: (§1)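 Sulforhodamine B assay. Cells seeded at 2000–10,000/well and treated the next day in triplicate with ten concentrations (DMSO vehicle, under 1% final) for 24, 48 or 72 h at 37 °C, 5% CO2. Fixed with ice-cold TCA for 1 h at 4 °C, stained with 0.4% SRB in 1% acetic acid, dye solubilized in 10 mM Tris base, A515 read. % inhibition = 100 × (1 − OD drug/OD DMSO). IC50 taken from dose–response curves.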

[2] = Cytotoxicity against human HCT116 cells after 72 hrs by SRB assay; assay type: functional, cell-based; settings: HCT-116, 72 h
Summary of the method: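 SRB screen. Cells seeded at 2000–10,000/well and treated next day for 72 h with 40, 20, 10, 5 and 2.5 µM (DMSO under 1%). TCA fixation, 0.4% SRB staining, Tris solubilization, absorbance at 515 nm. Growth inhibition calculated relative to DMSO-only wells. IC50 derived from the five-concentration inhibition percentages.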

T47D = assay: Cytotoxicity against human T47D cells after 72 hrs by SRB assay; assay type: functional, cell-based
HepG2 [3] = assay: Cytotoxicity against human HepG2 cells after 72 hrs by SRB assay; assay type: functional, cell-based; settings: HepG2, 72 h; summary of the method: as §1
[4] = Cytotoxicity against human Hep3B cells after 72 hrs by SRB assay; assay type: functional, cell-based, Hep 3B2
Summary of the method: (§2)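 Liver cancer cell panel, SRB assay after 72 h exposure to ten concentrations (DMSO vehicle under 1%). TCA-fixed, SRB-stained, absorbance at 515 nm. Percent cell death calculated against DMSO-only wells, and IC50 read from dose–response curves.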

PLC = assay: Cytotoxicity against human PLC cells after 72 hrs by SRB assay; assay type: functional, cell-based; summary of the method: as §2
[5] = Cytotoxicity against human SKHEP1 cells after 72 hrs by SRB assay; assay type: functional, cell-based; settings: SK-HEP1, 72 h; summary of the method: as §2
[6] = Cytotoxicity against human Mahlavu cells after 72 hrs by SRB assay; assay type: functional, cell-based; summary of the method: as §1
[7] = Cytotoxicity against human FOCUS cells after 72 hrs by SRB assay; assay type: functional, cell-based; summary of the method: as §1
[8] = Cytotoxicity against human SNU182 cells after 72 hrs by SRB assay; assay type: functional, cell-based; settings: SNU-182, 72 h; summary of the method: as §2
[9] = Cytotoxicity against human SNU475 cells after 72 hrs by SRB assay; assay type: functional, cell-based, SNU-475; summary of the method: as §2
Huh-7 [10] = assay: Cytotoxicity against human HuH7 cells assessed as condensed apoptotic nuclei after 72 hrs by Hoechst […] staining-based fluorescence microscopy; assay type: functional, cell-based
FOCUS = assay: Cytotoxicity against human FOCUS cells assessed as condensed apoptotic nuclei after 72 hrs by Hoechst […] staining-based fluorescence microscopy; assay type: functional, cell-based
Mahlavu [11] = assay: Induction of apoptosis in human Mahlavu cells assessed as PARP cleavage at IC50 after 72 hrs by Western blotting analysis; assay type: functional, cell-based
Mahlavu [12] = assay: Induction of […] in human Mahlavu cells assessed as PARP cleavage at IC50 after 72 hrs by Western blotting analysis; assay type: functional, cell-based
Mahlavu [13] = assay: Induction of apoptosis in human Mahlavu cells assessed as Bcl2 expression at IC50 after 72 hrs by Western blotting analysis; assay type: functional, cell-based
Mahlavu [14] = assay: Induction of apoptosis in human Mahlavu cells assessed as total cytochrome c level at IC50 after 72 hrs by Western blotting analysis; assay type: functional, cell-based
Huh-7 [15] = assay: Reduction in intrinsic cellular ATP consumption in human HuH7 cells at IC50 after 24 hrs by bioluminescence assay; assay type: functional, cell-based
Summary of the method: (§3)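 Cells treated for 24 h, with staurosporine as positive control and DMSO-only controls. 20 µg lysate protein in kinase buffer (40 mM Tris-HCl pH 7.6, 20 mM MgCl2, 0.1 mg/ml BSA), no exogenous ATP added. Luciferase ATP-detection reagent added, 10 min in the dark at room temperature, then luminescence read. Higher signal taken as reduced ATP consumption.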

Mahlavu [16] = assay: Reduction in intrinsic cellular ATP consumption in human Mahlavu cells at IC50 after 24 hrs by bioluminescence assay; assay type: functional, cell-based; summary of the method: as §3
[17] = Cytotoxicity against human HuH7 cells after 24 hrs by SRB assay; assay type: functional, cell-based; settings: Huh-7, 24 h; summary of the method: as §1
HepG2 [18] = assay: Cytotoxicity against human HepG2 cells after 24 hrs by SRB assay; assay type: functional, cell-based; settings: HepG2, 24 h; summary of the method: as §1
[19] = Cytotoxicity against human Mahlavu cells after 24 hrs by SRB assay; assay type: functional, cell-based; summary of the method: as §1
[20] = Cytotoxicity against human FOCUS cells after 24 hrs by SRB assay; assay type: functional, cell-based; summary of the method: as §1
[21] = Cytotoxicity against human HuH7 cells after 48 hrs by SRB assay; assay type: functional, cell-based; settings: Huh-7, 48 h; summary of the method: as §1
HepG2 [22] = assay: Cytotoxicity against human HepG2 cells after 48 hrs by SRB assay; assay type: functional, cell-based; settings: HepG2, 48 h; summary of the method: as §1
[23] = Cytotoxicity against human Mahlavu cells after 48 hrs by SRB assay; assay type: functional, cell-based; summary of the method: as §1
[24] = Cytotoxicity against human FOCUS cells after 48 hrs by SRB assay; assay type: functional, cell-based; summary of the method: as §1
Huh-7 [25] = assay: Cytotoxicity against human HuH7 cells at 2.5 to 40 uM by RT-CES method; assay type: functional, cell-based; settings: TDE = time-dependent effect
Summary of the method: (§4)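 Real-time impedance sensing (xCELLigence) on E-96 plates, run in triplicate. 2000 cells/well seeded; the next day medium was partly replaced and the compound added at 40, 20, 10, 5 or 2.5 µM, with DMSO-only and medium-only wells. Cell Index recorded every 30 min for at least 120 h at 37 °C, 5% CO2.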

HepG2 [26] = assay: Cytotoxicity against human HepG2 cells at 2.5 to 40 uM by RT-CES method; assay type: functional, cell-based; settings: TDE = time-dependent effect; summary of the method: as §4
Mahlavu [27] = assay: Cytotoxicity against human Mahlavu cells at 2.5 to 40 uM by RT-CES method; assay type: functional, cell-based; settings: TDE = time-dependent effect; summary of the method: as §4
Huh-7 [28] = assay: Induction of senescence in human HuH7 cells at IC50 to IC100 after 3 to 6 days by BrdU staining-based assay; assay type: functional, cell-based
Summary of the method: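 Huh7 cells (5000) on coverslips in 6-well plates, treated with compound at IC50 and IC100, doxorubicin 25 ng/ml, or DMSO for 3 and 6 days. Medium refreshed 24 h before assay, containing 30 µM BrdU in one plate. SA-β-gal staining and BrdU incorporation assessed in parallel.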

Huh-7 [29] = assay: Cytotoxicity against human HuH7 cells measured every 30 mins up to 120 hrs by RT-CES method
HepG2 [30] = assay: Cytotoxicity against human HepG2 cells measured every 30 mins up to 120 hrs by RT-CES method
Mahlavu [31] = assay: Cytotoxicity against human Mahlavu cells measured every 30 mins up to 120 hrs by RT-CES method
[32] = Homo sapiens, SNU-475, 72 h, read-out: IC50

Compound | IC50 [1] | IC50 [2] | IC50 (T47D) | IC50 (HepG2 [3]) | IC50 [4] | IC50 (PLC) | IC50 [5] | IC50 [6] | IC50 [7] | IC50 [8] | IC50 [9, 32] | Activity (Huh-7 [10]) | Activity (FOCUS) | Activity (Mahlavu [11]) | Activity (Mahlavu [12]) | Activity (Mahlavu [13]) | Activity (Mahlavu [14]) | Activity (Huh-7 [15]) | Activity (Mahlavu [16]) | further results
FC(F)(F)c1ccc(N2CCN(c3ncnc4[nH]cnc34)CC2)cc1 | 3200 nM | 5100 nM | 39400 nM | 3700 nM | 6700 nM | 10500 nM | 4900 nM | 2300 nM | 2900 nM | 55400 nM | 9600 nM | Active | Active | inactive | inactive | inactive | inactive | Active | Active | –
FC(F)(F)c1ccc(N2CCN(c3ncnc4c3ncn4C3CCCC3)CC2)cc1 | 200 nM | < 100 nM | < 100 nM | 200 nM | 800 nM | 6400 nM | 200 nM | 100 nM | 100 nM | 9600 nM | – | Active | Active | inactive | inactive | inactive | inactive | Active | Active | IC50 ([9]; snu-475): Not Active; IC50 [17]: 2700 nM; IC50 (HepG2 [18]): 1200 nM; IC50 [19]: 50100 nM; IC50 [20]: 16700 nM; IC50 [21]: 1400 nM; IC50 (HepG2 [22]): 800 nM; IC50 [23]: 300 nM; IC50 [24]: 300 nM; Activity (Huh-7 [25]): tde; Activity (HepG2 [26]): tde; Activity (Mahlavu [27]): tde; Activity (Huh-7 [28]): Active; Activity (Huh-7 [29]): Dose-dependent effect; Activity (HepG2 [30]): Dose-dependent effect; Activity (Mahlavu [31]): Dose-dependent effect
Cc1ccc(S(=O)(=O)n2cnc3c(N4CCN(c5ccc(C(F)(F)F)cc5)CC4)ncnc32)cc1 | 1400 nM | 4500 nM | 42700 nM | 1200 nM | 2900 nM | 3700 nM | 1700 nM | 1000 nM | 1000 nM | 8400 nM | 5400 nM | Active | Active | inactive | inactive | inactive | inactive | Active | Active | –
